Source: PubChem BioAssay (several laboratories)
GSH bead fluor: GSH bead compound fluorescence profile. hit rate 0.25% among 190,000. fluorescence (KMESF) at 10 µM. GSH beads flow cytometry, compound fluorescence 488/530 nm; hits give high values. AID 1776; in the data active = fluorescence above about 89;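 note: glutathione beads carrying GST-tagged Bcl family fusion proteins plus one bare bead set; values are compound well signal with DMSO vehicle wells as background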
L major viab: inhibitors of Leishmania major promastigote growth; Leishmania major promastigotes, resazurin fluorescence viability; inhibition, % at 10 µM; hit rate 9% among 200,000; AID 1063;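 note: promastigotes grown with compound for 44 hours at 28 °C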
ABCG2 inh: human ABCG2 inhibition, ABCB1 as counter-screen; AID 1325; inhibition, % at 6.6 µM; Q9UNQ0; IgMXP3 cells, JC-1 efflux, flow cytometry; hit rate 0.1% among 190,000;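 active = inhibition above 80%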;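 note: 0% = DMSO and 100% = nicardipine control wells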
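Times: 10 min at 25 °C | Test system: Two drug-resistant human cell lines, ABCG2 and ABCB1 | Quantity: 3 million cells/mL final, two lines in 1:1 ratio | Signal: Flow cytometry, 530 nm JC-1 signal | Dosing: Compound at 6.6 µM | Controls: Nicardipine and DMSO wells | Reagent: JC-1 as fluorescent efflux pump substrate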
PKD1 kinase inh: PKD1 (human) kinase inhibition; PKD1 kinase fluorescence polarization assay; hit rate 0.056% among 200,000; Q15139; AID 797; inhibition, % (test concentration not listed)
Avidin bead fluor: avidin bead compound fluorescence profile; hit rate 0.38% among 220,000; Avidin beads, compound fluorescence 488/530 nm, flow cytometry; hits give high values; fluorescence (KMESF) at 10 µM; AID 1775; in the data active = fluorescence above about 47
ABCB1 block: blocks JC-1 efflux by human ABCB1 transporter; inhibition, % at 6.6 µM; hit rate 0.067% among 190,000; CCRF-Adr cells, flow cytometry; AID 1326; in the data active = inhibition above about 40%;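 note: 0% = vehicle and 100% = reference inhibitor; higher value means more JC-1 retained so stronger ABCB1 efflux block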
Target sequence (P08183 whole entry, looked up): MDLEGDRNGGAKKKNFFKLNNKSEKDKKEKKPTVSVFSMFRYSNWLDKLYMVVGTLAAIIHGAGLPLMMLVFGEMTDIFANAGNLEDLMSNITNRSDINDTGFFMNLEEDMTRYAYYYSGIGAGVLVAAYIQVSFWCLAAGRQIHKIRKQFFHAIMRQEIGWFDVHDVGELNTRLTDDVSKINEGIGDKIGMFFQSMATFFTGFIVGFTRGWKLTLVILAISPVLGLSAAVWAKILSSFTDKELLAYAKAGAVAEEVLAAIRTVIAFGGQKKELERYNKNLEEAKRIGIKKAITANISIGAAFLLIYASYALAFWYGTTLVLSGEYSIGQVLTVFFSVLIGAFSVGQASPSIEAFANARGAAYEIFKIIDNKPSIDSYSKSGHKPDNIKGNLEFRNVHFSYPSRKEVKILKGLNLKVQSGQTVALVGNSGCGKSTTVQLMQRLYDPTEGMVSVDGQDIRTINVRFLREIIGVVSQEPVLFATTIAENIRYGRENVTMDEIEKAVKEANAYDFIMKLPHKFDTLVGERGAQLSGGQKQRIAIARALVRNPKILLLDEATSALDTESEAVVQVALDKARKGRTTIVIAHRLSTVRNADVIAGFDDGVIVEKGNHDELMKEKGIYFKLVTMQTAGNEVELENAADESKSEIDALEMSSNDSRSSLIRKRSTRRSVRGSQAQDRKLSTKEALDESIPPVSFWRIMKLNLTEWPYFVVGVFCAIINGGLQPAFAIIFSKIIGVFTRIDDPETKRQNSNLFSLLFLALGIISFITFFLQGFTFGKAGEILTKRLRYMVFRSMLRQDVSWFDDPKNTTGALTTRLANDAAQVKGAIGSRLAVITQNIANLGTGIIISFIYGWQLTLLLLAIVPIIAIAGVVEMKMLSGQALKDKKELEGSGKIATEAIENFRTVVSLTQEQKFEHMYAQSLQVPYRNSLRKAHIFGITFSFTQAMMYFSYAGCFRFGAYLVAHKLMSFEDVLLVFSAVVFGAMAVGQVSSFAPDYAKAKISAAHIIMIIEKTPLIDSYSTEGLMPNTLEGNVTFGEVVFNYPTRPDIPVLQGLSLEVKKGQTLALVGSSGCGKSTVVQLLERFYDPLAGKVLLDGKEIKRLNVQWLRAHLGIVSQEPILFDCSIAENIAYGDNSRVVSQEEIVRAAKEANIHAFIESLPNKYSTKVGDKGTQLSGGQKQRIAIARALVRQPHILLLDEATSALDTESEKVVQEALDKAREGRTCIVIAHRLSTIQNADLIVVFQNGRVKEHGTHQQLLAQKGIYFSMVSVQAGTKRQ
Numbers without * were called inactive; . = no result shown. The full list was thinned out, with hits kept by preference. Cut-off read from the data, not from the text of the source, unless noted: active = inhibition above about 50%; inactive = the rest.

SMILES	GSH bead fluor	L major viab	ABCG2 inh	PKD1 kinase inh	Avidin bead fluor	ABCB1 block
Oc1c(C(Nc2nccs2)c2ccc(C(F)(F)F)cc2)ccc2cccnc12 (centres undefined)	11	100*	0	-6	6	2
Cc1ccc(NC(=O)C2(c3cccs3)CCOCC2)cc1C	14	-1	2	3	11	0
CCNC(=O)CCCOc1ccc(Cl)cc1Cl	38	-1	6	-12	11	0
COc1ccc(NC(=O)c2cc(S(=O)(=O)N(Cc3ccccc3)c3ccccc3)ccc2Cl)cn1	6	94*	7	6	12	5
COc1ccc(NC(=S)N(CCN(C)C)Cc2cccs2)cc1	10	7	-4	-6	4	-1
CC(=O)c1cc(CN2CCC(N3CCC(C(=O)NC(C)C)CC3)CC2)cs1	13	-4	1	-1	10	0
Cc1noc(/C=C/c2ccco2)c1S(=O)(=O)N1CCC(C(=O)N2CCc3ccccc3C2)CC1	23	73*	-1	-4	13	0
COc1ccc2cc3cc(C(=O)NCCN4CCc5ccccc5C4)sc3nc2c1	5	50*	6	-7	14	0
O=c1c2c([nH]c3ccccc13)CCCC2	62	55*	2	-3	13	0
O=C(OCc1nc2ccc(Cl)cc2n1CCO)c1ccccc1C(=O)c1ccccc1	11	60*	8	-23	14	1
O=C(COC(=O)c1ccc(Br)cc1)NCc1ccc(F)cc1	19	-7	5	-4	9	1
CN(C)CCCNCCCCNC(=O)/C=N/O	11	-1	0	-7	12	0
O=C(Nc1ccc(F)cc1)NC1(C(=O)NCc2ccc3c(c2)OCO3)CCCCC1	17	91*	16	7	3	1
COc1ccc(-c2noc(CSc3nc(N)cc(=O)[nH]3)n2)cc1	.	.	.	.	6	.
CCS(=O)(=O)N1Cc2ccccc2CC1C(=O)Nc1nnc(SCc2c(Cl)cccc2Cl)s1 (centres undefined)	8	81*	0	4	14	1
O=S(=O)(Cc1ccccc1)Cc1cnc(Cl)s1	22	-7	8	4	10	1
Cc1scc(C(=O)N/N=C/c2ccc(Cl)s2)c1C	10	-9	7	3	3	0
O=C(CCc1ccc(S(=O)(=O)NC2CCCCC2)cc1)NCc1cccnc1	14	14	4	-2	16	1
COc1cc(CN2CCNC(=O)C2CC(=O)N(Cc2nccn2C)C(C)C)cc(OC)c1 (centres undefined)	.	.	.	.	11	.
Clc1ccc(CNC2CCCC2)c(Cl)c1	16	94*	1	-1	40	0
CCOc1ccc(C(=O)CC(NCc2cccs2)C(=O)O)cc1 (centres undefined)	12	13	4	11	10	0
O=C(c1ccc([N+](=O)[O-])cc1)N1CCSC1c1cccc(Cl)c1 (centres undefined)	14	51*	12	-5	5	1
O=C(COc1cc(Cl)c(Cl)cc1Cl)Nc1ccc([N+](=O)[O-])cc1Cl	.	.	.	.	46	.
CCOC(=O)CCNCc1ccc(F)cc1	20	-4	2	-1	9	0
O=C(CSc1nc2c(sc3ccccc32)c(=O)n1CCCN1CCCC1)NCc1ccco1	11	95*	1	-5	10	-1
SMILES	GSH bead fluor	L major viab	ABCG2 inh	PKD1 kinase inh	Avidin bead fluor	ABCB1 block
C(=C\c1ccccc1)/CN1CCN(Cc2ccc3c(c2)OCCO3)CC1	18	92*	2	-7	27	1
COc1ccc(OC)c(NC(=O)CN(c2ccc(C)cc2)S(=O)(=O)c2c(C)noc2C)c1	22	75*	16	-9	21	3
N/C(=N\OC(=O)Oc1ccccc1)c1cccc([N+](=O)[O-])c1	4	59*	18	-15	9	1
CCOC(=O)C1(Cc2cccc(OC)c2)CCN(Cc2ccc(OC)c(O)c2)CC1	48	85*	1	-3	10	2
FC(F)(F)c1ccc(Cl)c(N/N=C/c2ccc(N3CCOCC3)s2)c1	4	98*	8	-5	11	1
COc1ccc(C2CC(c3ccccc3)=NN2C(=O)COC(=O)C2CC2)cc1 (centres undefined)	5	4	2	-11	2	1
O=C(NCc1cccs1)C(Cc1ccccc1)NS(=O)(=O)c1cccs1 (centres undefined)	10	14	6	-13	38	0
